For one data set, the system named is PC-3. As to the kind of experiment: Antiproliferative activity against androgen receptor negative human PC-3 cells assessed as reduction in cell growth at 5 uM measured upto 6 days by CellTiter-Glo assay. The format is functional, cell-based. The settings on record: time <= 6.0 day. Put shortly:
(§1)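 Cells were seeded at 20,000/well, four replicates per condition, in complete medium with 0.1% DMSO. Compound was added 24 h after seeding at a single concentration of 5 μM (0.2% final DMSO). Viability was read by CellTiter-Glo luminescence (10 min, room temperature, in HBSS) at timepoints up to 144 h (6 days).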

Data set [1] relates to LNCaP/AR. The data set can be described thus: Antiproliferative activity against human LNCaP/AR cells assessed as reduction in cell growth measured after 3 days by CellTiter-Glo assay. Format: functional, cell-based. The following applies: dose 0.1-25 µM, time 3.0 day. Summed up:
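LNCaP-AR cells (AR-overexpressing) were seeded at 20,000/well, four replicates, in 0.1% DMSO complete medium. Drug was added 24 h later across 0.1–25 μM (0.2% final DMSO) for three days. Viability was measured by CellTiter-Glo luminescence after 10 min at room temperature.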

The test system of data set [2] is LNCaP/AR. As to the kind of experiment: Antiproliferative activity against human LNCaP/AR cells assessed as reduction in cell growth at 5 uM measured upto 6 days by CellTiter-Glo assay. Format: functional, cell-based. The settings on record: time <= 6.0 day.
The subject of another data set is LNCaP C4-2B. As to the kind of experiment: Antiproliferative activity against androgen receptor positive human LNCaP C4-2B cells assessed as reduction in cell growth at 5 uM measured upto 6 days by CellTiter-Glo assay. The format is functional, cell-based. The following applies: time <= 6.0 day. Summed up:
as §1

For data set [3], the system named is LNCaP. As to the kind of experiment: Reduction in KLK2 gene expression in human LNCaP cells at 5 uM incubated for 48 hrs by qRT-PCR analysis. The format is functional, cell-based. Summed up:
(§2)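 Cells were plated in triplicate per condition; drug (0.1% final DMSO) was added after 24 h and left for 48 h. RNA was extracted and 2 μg reverse-transcribed. cDNA was diluted 1:50 and amplified by qPCR with 400 nM primers.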
(In general: Quantitative PCR measures a nucleic acid by following its amplification.)

The test system of data set [4] is LNCaP. The data set can be described thus: Reduction in KLK3 gene expression in human LNCaP cells at 5 uM incubated for 48 hrs by qRT-PCR analysis. Format: functional, cell-based. Put shortly: as §2
The nature of data set [5]: Metabolic stability in human liver microsomes assessed as half life measured upto 60 mins in presence of NADPH by LC/MS/MS analysis. Format: ADME, Microsome. The following applies: 1 h. Put shortly:
(§3)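 Human liver microsomes at 0.5 mg/mL protein with 1 mM NADPH, sampled at 0, 15, 30 and 60 min, N = 1. Parent disappearance was followed by LC/MS/MS with verapamil as control. CLint = ln(2)*1000/T1/2/protein concentration (mg/mL).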
(Microsomes from liver hold many membrane-bound enzymes, among them those of drug oxidation.)

A short description of data set [6]: Metabolic stability in human liver microsomes assessed as intrinsic clearance measured upto 60 mins in presence of NADPH by LC/MS/MS analysis. Format: ADME, Microsome. The following applies: 1 h. Put shortly:
as §3

Data set [7] can be described thus: Kinetic solubility of compound at pH 7.4 by shake flask assay. The format is physicochemical. The settings on record: buffer. Put shortly:
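Kinetic solubility of DMSO solutions in phosphate-buffered saline, pH 7.4, by automated miniaturized shake-flask method. Quantitation was by chemiluminescent nitrogen detection.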

Data set [8] is described as follows: Tmax in NSG mouse at 10 mg/kg, ip. The following applies: in vivo. Format: ADME, organism-based. Summed up:
(§4)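 Healthy NSG mice got a single 10 mg/kg intraperitoneal dose. Plasma concentrations of conjugate and released payload were measured over time, with n = 9 or n = 6 mice depending on conjugate. Tmax, Cmax and AUClast (hr•ng/mL) were derived from the plasma profiles.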

Data set [9] can be described thus: Cmax in NSG mouse at 10 mg/kg, ip. Also noted: dose 10 mg/kg, route ip. The settings on record: in vivo. Format: ADME, organism-based. Put shortly:
as §4

Data set [10] in a line: AUClast in NSG mouse at 10 mg/kg, ip. On the set-up: dose 10 mg/kg, route ip. The format is ADME, organism-based. The settings on record: in vivo. Summed up: as §4
A short description of data set [11]: Metabolic stability in mouse liver microsomes assessed as half life measured upto 60 mins in presence of NADPH by LC/MS/MS analysis. Format: ADME, Microsome. The following applies: 1 h.
Data set [12] can be described thus: Metabolic stability in mouse liver microsomes assessed as intrinsic clearance measured upto 60 mins in presence of NADPH by LC/MS/MS analysis. The settings on record: 1 h. Format: ADME, Microsome.
Data set [13] in a line: Drug concentration in NSG mouse brain at 10 mg/kg, ip measured after 2 hrs. Format: ADME, organism-based. The settings on record: read-out: Drug uptake. Summed up:
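Healthy NSG mice were given a single 10 mg/kg intraperitoneal injection. Brains were collected at set timepoints, including 2 h post-dose. Both the intact conjugate and its released antiandrogen payload were measured in brain tissue, with concentrations expressed as ng/g.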

Active and inactive are the calls of the source. The rule behind the calls is not given here.

As for `N#Cc1ccc(N2C(=O)C3(CCC3)N(c3ccc(O)cc3)C2=S)cc1C(F)(F)F`, in the data set on PC-3, the outcome was inactive.
With `CN(CCN(C)C(=O)O[C@@H]1CCC[C@]2(C1)OOC1(O2)C2CC3CC(C2)CC1C3)C(=O)Oc1ccc(N2C(=S)N(c3ccc(C#N)c(C(F)(F)F)c3)C(=O)C23CCC3)cc1` (some centres undefined), the Activity entry with LNCaP/AR [1] is “Dose-Dependent Effect”. Besides, the outcome in the data set with LNCaP/AR [2], in the data set with LNCaP C4-2B, in the data set on LNCaP [3] and in the data set with LNCaP [4] was Active. Moreover, the result with PC-3 was inactive. Further, the t1/2 in [5] is listed as 53.4 min. Besides, in data set [6], the CLH was determined as 25.9 µL/min/mg. The molecule also came in with a Kinetic_solubility in data set [7] of 2.3 µM. The Tmax (in general, the time at which the peak concentration occurs) in data set [8] is 30 min. Besides, the highest level in [9] (Cmax) was 346 ng/mL. The area under the curve AUC(0-t) (commonly the area under the concentration-time curve up to a stated or last time point) in data set [10] was found to be 81.1 µg·h/mL.
For `N#Cc1ncc(N2C(=O)C3(CCC3)N(c3ccc(OC4CCN(C(=O)O[C@@H]5CCC[C@]6(C5)OOC5(O6)C6CC7CC(C6)CC5C7)CC4)nc3)C2=S)cc1C(F)(F)F` (some centres undefined), the outcome in the data set on LNCaP/AR [2], in the data set on LNCaP C4-2B, in the data set with LNCaP [3] and with LNCaP [4] was Active. In addition, the result in the data set on PC-3 was inactive. Besides, the t1/2 in data set [11] was found to be 48.2 min. For the same molecule, the CLH in data set [12] amounted to 28.8 µL/min/mg. The molecule also gave a Kinetic_solubility in data set [7] of under 0.4 µM. Moreover, the Tmax in [8] was 30 min. The peak level in data set [9] (Cmax) was 641 ng/mL. The AUC(0-t) in data set [10] turned out to be 158 µg·h/mL.
For the molecule `CNC(=O)c1ccc(N2C(=S)N(c3cnc(C#N)c(C(F)(F)F)c3)C(=O)C23CCC3)cc1F` [APALUTAMIDE], the outcome in the data set with PC-3 was inactive. The outcome in the data set on LNCaP [3] and with LNCaP [4] was Active. Also, the Tmax in [8] worked out at 240 min. Besides, the peak level in data set [9] (Cmax) was 4330 ng/mL. The molecule also came in with an AUC(0-t) in data set [10] of 4490 µg·h/mL. Moreover, the concentration at 2 h in [13] was determined as 808 ng/g.
As to `N#Cc1ncc(N2C(=O)C3(CCC3)N(c3ccc(OC4CCNCC4)nc3)C2=S)cc1C(F)(F)F`, in the data set on PC-3, the outcome was inactive.
Take `N#Cc1ncc(N2C(=O)C3(CCC3)N(c3ccc(OC4CCN(C(=O)O[C@H]5CCC[C@@]6(C5)OOC5(O6)C6CC7CC(C6)CC5C7)CC4)nc3)C2=S)cc1C(F)(F)F` (some centres undefined): the t1/2 in data set [11] is 34.5 min. In addition, the CLH in data set [12] worked out at 40.2 µL/min/mg.

The record behind these values is ChEMBL document CHEMBL5346890, “Elevated labile iron in castration-resistant prostate cancer is targetable with ferrous iron-activatable antiandrogen therapy” (Eur J Med Chem, 2023).
